What was measured:
MCF7 [1] = assay: Growth inhibition of human MCF7 cells at 1 uM after 48 hrs by MTT assay; format: functional; details: MCF7, 48 h, read-out: GI
Method in brief: (§1)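 Cells from ECACC are kept in RPMI-1640 with 10% FCS and 1% penicillin at 37 °C in 5% CO2. They are seeded at 3×10^3 cells/well and dosed after 24 h from filter-sterilized DMSO stocks, then treated for 48 h. MTT (2.5 mg/mL in PBS) is added, formazan is dissolved in DMSO, and A570 is read. Viability is given as % of untreated.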

A549 [2] = assay: Growth inhibition of human A549 cells at 1 uM after 48 hrs by MTT assay; format: functional; details: A549, 48 h, read-out: GI; method in brief: as §1
PC-3 [3] = assay: Growth inhibition of human PC3 cells at 1 uM after 48 hrs by MTT assay; format: functional; details: PC-3, 48 h, read-out: GI; method in brief: as §1
Staphylococcus aureus = assay: Antibacterial activity against Staphylococcus aureus MTCC 2901 after 24 hrs by tube dilution method; format: functional
Bacillus subtilis = assay: Antibacterial activity against Bacillus subtilis MTCC 2063 after 24 hrs by tube dilution method; format: functional
Escherichia coli = assay: Antibacterial activity against Escherichia coli MTCC 1652 after 24 hrs by tube dilution method; format: functional
Candida albicans = assay: Antifungal activity against Candida albicans MTCC 227 after 48 hrs by tube dilution method; format: functional
Aspergillus niger = assay: Antifungal activity against Aspergillus niger MTCC 8184 after 7 days by tube dilution method; format: functional
Method in brief: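 Tube (serial) dilution MIC in Sabouraud dextrose broth I.P., 25 °C for 7 days. Results are recorded as MIC and reported as pMIC in mM.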

MCF7 [4] = assay: Growth inhibition of human MCF7 cells at 50 uM after 48 hrs by MTT assay; format: functional; details: MCF7, 48 h, read-out: GI; method in brief: as §1
MCF7 [5] = assay: Growth inhibition of human MCF7 cells at 10 uM after 48 hrs by MTT assay; format: functional; details: MCF7, 48 h, read-out: GI; method in brief: as §1
A549 [6] = assay: Growth inhibition of human A549 cells at 50 uM after 48 hrs by MTT assay; format: functional; details: A549, 48 h, read-out: GI; method in brief: as §1
A549 [7] = assay: Growth inhibition of human A549 cells at 10 uM after 48 hrs by MTT assay; format: functional; details: A549, 48 h, read-out: GI; method in brief: as §1
HCT-116 [8] = assay: Growth inhibition of human HCT116 cells at 50 uM after 48 hrs by MTT assay; format: functional; details: HCT-116, 48 h, read-out: GI; method in brief: as §1
HCT-116 [9] = assay: Growth inhibition of human HCT116 cells at 10 uM after 48 hrs by MTT assay; format: functional; details: HCT-116, 48 h, read-out: GI; method in brief: as §1
PC-3 [10] = assay: Growth inhibition of human PC3 cells at 50 uM after 48 hrs by MTT assay; format: functional; details: PC-3, 48 h, read-out: GI; method in brief: as §1
PC-3 [11] = assay: Growth inhibition of human PC3 cells at 10 uM after 48 hrs by MTT assay; format: functional; details: PC-3, 48 h, read-out: GI; method in brief: as §1
MCF7 [12] = assay: Growth inhibition of human MCF7 cells after 48 hrs by MTT assay; format: functional, cell-based; method in brief: as §1
A549 [13] = assay: Growth inhibition of human A549 cells after 48 hrs by MTT assay; format: functional, cell-based; method in brief: as §1
HCT-116 [14] = assay: Growth inhibition of human HCT116 cells after 48 hrs by MTT assay; format: functional, cell-based; method in brief: as §1
A549 [15] = assay: Growth inhibition of human A549 cells at 20 uM after 48 hrs by MTT assay; format: functional; details: A549, 48 h, read-out: GI
Method in brief: (§2)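 Cells from ECACC, grown in RPMI-1640 with 10% FCS and 1% penicillin, 37 °C, 5% CO2. Seeded at 3×10^3 cells/well in 100 µL medium. Compounds added 24 h later from filter-sterilized DMSO stocks. MTT (2.5 mg/mL in PBS, 20 µL) added, then at least 4 h incubation. Formazan dissolved in DMSO after 48 h treatment, absorbance read at 570 nm. Results given as % viable cells versus untreated.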

HCT-116 [16] = assay: Growth inhibition of human HCT116 cells at 20 uM after 48 hrs by MTT assay; format: functional; details: HCT-116, 48 h, read-out: GI; method in brief: as §2

CO[C@@]12[C@H](COC(N)=O)C3=C(C(=O)C(C)=C(N)C3=O)N1C[C@@H]1N[C@@H]12 [MITOMYCIN]
inhibition of growth at 1 µM (MCF7 [1]): 82% | inhibition of growth at 1 µM (A549 [2]): 70% | inhibition of growth at 1 µM (PC-3 [3]): 70%

Fc1ccc(C2=NC(c3ccccc3)c3c(ccc4ccccc34)O2)cc1 (stereo unspecified)
-logMIC (Staphylococcus aureus): 1.75 | -logMIC (Bacillus subtilis): 2.05 | -logMIC (Escherichia coli): 2.35 | -logMIC (Candida albicans): 1.75 | -logMIC (Aspergillus niger): 1.45 | inhibition of growth at 50 µM (MCF7 [4]): 51% | inhibition of growth at 10 µM (MCF7 [5]): 29% | inhibition of growth at 50 µM (A549 [6]): 50% | inhibition of growth at 10 µM (A549 [7]): 18% | inhibition of growth at 50 µM (HCT-116 [8]): 56% | inhibition of growth at 10 µM (HCT-116 [9]): 12% | inhibition of growth at 50 µM (PC-3 [10]): 39% | inhibition of growth at 10 µM (PC-3 [11]): 14% | growth inhibition (GI) (MCF7 [12]): Dose-dependent effect | growth inhibition (GI) (A549 [13]): Dose-dependent effect | growth inhibition (GI) (HCT-116 [14]): Dose-dependent effect

O=c1[nH]cc(F)c(=O)[nH]1 [FLUOROURACIL]
inhibition of growth at 20 µM (A549 [15]): 79% | inhibition of growth at 20 µM (HCT-116 [16]): 78%

Source: ChEMBL document CHEMBL2086288, “Synthesis, antimicrobial and cytotoxicity study of 1,3-disubstituted-1H-naphtho[1,2-e][1,3]oxazines” (2012)
